According to ChEMBL document CHEMBL1123413, “Synthesis and biological evaluation of 1-(1,2-benzisothiazol-3-yl)- and (1,2-benzisoxazol-3-yl)piperazine derivatives as potential antipsychotic agents” (J Med Chem, 1986):

Assays:
[1] = target: T1, Adrenergic receptor alpha-1 (Rattus norvegicus, UniProt P15823+P23944+P43140)
T1 sequence (P15823 whole entry): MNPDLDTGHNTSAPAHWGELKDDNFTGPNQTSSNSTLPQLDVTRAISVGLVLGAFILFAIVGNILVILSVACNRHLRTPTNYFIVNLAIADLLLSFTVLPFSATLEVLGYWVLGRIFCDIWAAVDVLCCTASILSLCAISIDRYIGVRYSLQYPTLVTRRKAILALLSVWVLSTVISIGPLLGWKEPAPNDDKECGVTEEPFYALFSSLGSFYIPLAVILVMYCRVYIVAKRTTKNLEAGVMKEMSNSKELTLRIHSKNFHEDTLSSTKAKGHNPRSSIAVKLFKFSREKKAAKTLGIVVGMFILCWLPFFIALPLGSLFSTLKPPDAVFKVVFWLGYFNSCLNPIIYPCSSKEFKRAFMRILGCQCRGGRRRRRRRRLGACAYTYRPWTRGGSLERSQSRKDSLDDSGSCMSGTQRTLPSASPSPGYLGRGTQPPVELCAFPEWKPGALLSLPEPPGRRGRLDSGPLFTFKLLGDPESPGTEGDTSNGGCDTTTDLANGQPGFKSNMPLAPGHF
T1 sequence (P23944 whole entry): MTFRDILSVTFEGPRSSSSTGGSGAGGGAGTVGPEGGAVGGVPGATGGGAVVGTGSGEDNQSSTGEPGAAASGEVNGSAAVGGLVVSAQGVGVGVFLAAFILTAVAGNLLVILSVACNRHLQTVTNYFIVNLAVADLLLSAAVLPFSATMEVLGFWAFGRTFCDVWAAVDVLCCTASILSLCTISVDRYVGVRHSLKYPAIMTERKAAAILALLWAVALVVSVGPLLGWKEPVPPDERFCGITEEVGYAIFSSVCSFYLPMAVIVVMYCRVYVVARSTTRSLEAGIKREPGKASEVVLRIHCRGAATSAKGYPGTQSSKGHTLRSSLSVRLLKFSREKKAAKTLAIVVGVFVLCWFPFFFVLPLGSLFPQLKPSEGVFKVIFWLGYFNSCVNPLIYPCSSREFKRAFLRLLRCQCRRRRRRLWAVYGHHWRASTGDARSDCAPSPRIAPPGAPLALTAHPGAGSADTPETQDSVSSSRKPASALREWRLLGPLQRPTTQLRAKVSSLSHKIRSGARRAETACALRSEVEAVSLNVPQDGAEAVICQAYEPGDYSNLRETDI
T1 sequence (P43140 whole entry): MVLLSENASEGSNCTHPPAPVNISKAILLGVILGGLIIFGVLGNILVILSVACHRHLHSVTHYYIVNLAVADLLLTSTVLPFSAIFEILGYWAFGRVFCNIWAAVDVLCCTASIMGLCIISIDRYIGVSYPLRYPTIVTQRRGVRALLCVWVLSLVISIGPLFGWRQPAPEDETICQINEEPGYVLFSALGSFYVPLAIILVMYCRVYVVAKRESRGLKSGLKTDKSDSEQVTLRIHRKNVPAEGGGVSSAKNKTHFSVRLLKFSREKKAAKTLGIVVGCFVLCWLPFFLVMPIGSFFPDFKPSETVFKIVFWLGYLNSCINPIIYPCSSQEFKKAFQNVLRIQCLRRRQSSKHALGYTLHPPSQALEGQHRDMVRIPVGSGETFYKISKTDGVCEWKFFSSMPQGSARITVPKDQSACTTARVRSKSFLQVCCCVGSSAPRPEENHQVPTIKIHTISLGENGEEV

[2] = target: D(2) dopamine receptor (Rattus norvegicus, UniProt P61169); test: In vitro affinity for rat striatal Dopamine receptor D2 labeled with [3H]spiperone
[3] = species: Rattus norvegicus; test: Compound was tested for inhibition of conditioned avoidance response (CAR ); assay type: functional
In short: (§1)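 Rats trained to avoid an electric shock, test compound given orally, and block of the conditioned avoidance response scored. ED50 (mg/kg, po) with fiducial limits by the method of Berkson.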

[4] = species: Rattus norvegicus; test: Inhibition of conditioned avoidance response (CAR); assay type: functional
In short: as §1

[5] = species: Rattus norvegicus; test: Compound was tested for its ability to induce catalepsy in rats.; assay type: functional
In short: (§2)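 Catalepsy was induced in rats with orally dosed compound as a predictor of extrapyramidal liability. ED50 (mg/kg, po) with fiducial limits by Berkson's method.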

[6] = species: Rattus norvegicus; test: Compound was tested for its ability to induce catalepsy in rats; assay type: functional
In short: as §2

[7] = species: Rattus norvegicus; test: Compound was tested for the inhibition of apomorphine-induced stereotype; assay type: functional
In short: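 In rats, oral test compound was scored for block of apomorphine-induced stereotypy as an in vivo dopamine-system measure. ED50 (mg/kg, po) and fiducial limits by Berkson's method.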

D(2) dopamine receptor, sequence (P61169 whole entry): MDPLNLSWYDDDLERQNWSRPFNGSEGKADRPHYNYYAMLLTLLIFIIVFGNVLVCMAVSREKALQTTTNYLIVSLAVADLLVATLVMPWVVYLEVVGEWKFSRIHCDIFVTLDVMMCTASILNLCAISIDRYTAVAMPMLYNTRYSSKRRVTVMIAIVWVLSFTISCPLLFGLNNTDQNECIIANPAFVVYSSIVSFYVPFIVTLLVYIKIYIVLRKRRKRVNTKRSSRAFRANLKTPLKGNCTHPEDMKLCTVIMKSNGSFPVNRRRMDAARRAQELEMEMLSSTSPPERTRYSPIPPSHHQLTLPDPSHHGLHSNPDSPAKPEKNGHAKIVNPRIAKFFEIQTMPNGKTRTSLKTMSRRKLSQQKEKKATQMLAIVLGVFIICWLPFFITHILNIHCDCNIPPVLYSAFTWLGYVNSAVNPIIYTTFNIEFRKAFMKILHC

SMILES | IC50 [1] | IC50 [2] | ED50 [3] | ED50 [4] | ED50 [5] | ED50 [6] | ED50 [7]
Cl.c1ccc2c(N3CCNCC3)noc2c1 | 165 nM | > 1000 nM | – | > 100 mg/kg | – | – | –
Cl.c1ccc2c(N3CCNCC3)nsc2c1 | 510 nM | > 1000 nM | – | > 100 mg/kg | – | – | –
O=C1SC2(CCCC2)C(=O)N1CCCCN1CCN(c2noc3ccccc23)CC1 | – | 78 nM | – | 8.1 mg/kg | 21.5 mg/kg | – | –
O=C1CC2(CCCC2)CC(=O)N1CCCCN1CCN(c2noc3cc(Cl)ccc23)CC1 | 5 nM | 59 nM | – | 26 mg/kg | – | – | –
O=C1CC2(CCCC2)CC(=O)N1CCCCN1CCN(c2nc3ccccc3s2)CC1 | 454 nM | 145 nM | – | > 100 mg/kg | – | – | –
O=C1CC2(CCCC2)CC(=O)N1CCCCN1CCCN(c2nsc3ccccc23)CC1 | – | 235 nM | – | > 100 mg/kg | – | – | –
CC1CN(c2nsc3ccccc23)CCN1CCCCN1C(=O)CC2(CCCC2)CC1=O (stereo not drawn) | – | 203 nM | – | > 100 mg/kg | – | – | –
O=C1CC2(CCCC2)CC(=O)N1CCCN1CCN(c2nsc3ccccc23)CC1 | 3 nM | 145 nM | – | > 100 mg/kg | – | – | –

Now those with a lower IC50 [2], led by results:

IC50 [1] | IC50 [2] | SMILES | ED50 [3] | ED50 [4] | ED50 [5] | ED50 [6] | ED50 [7]
9 nM | 55 nM | CCCC1(C)CC(=O)N(CCCCN2CCN(c3nsc4ccccc34)CC2)C(=O)C1.Cl | 24.3 mg/kg | – | – | – | –
0.9 nM | 53 nM | Cl.O=C1CSC(=O)N1CCCCN1CCN(c2nsc3ccccc23)CC1 | 27.8 mg/kg | – | – | – | –
– | 49 nM | CCC1(CC)CC(=O)N(CCCCN2CCN(c3nsc4ccccc34)CC2)C(=O)C1.Cl | 35.2 mg/kg | – | – | – | –
9 nM | 42 nM | Cl.O=C1SC2(CCCC2)C(=O)N1CCCCN1CCN(c2nsc3ccccc23)CC1 | 11.6 mg/kg | – | 45 mg/kg | – | –
7 nM | 25 nM | O=C1CC2(CCCC2)CC(=O)N1CCCCN1CCN(c2noc3ccccc23)CC1 | – | 10.6 mg/kg | 68.2 mg/kg | – | 20.2 mg/kg
2 nM | 2 nM | OC(CCCN1CCN(c2nsc3ccccc23)CC1)c1ccc(F)cc1 (stereo not drawn) | – | 2.4 mg/kg | – | 5 mg/kg | –
